Source: ChEMBL document CHEMBL1143890, “Discovery of long-acting N-(cyanomethyl)-N-alkyl-L-prolinamide inhibitors of dipeptidyl peptidase IV” (Bioorg Med Chem, 2008)
Activity calls are given as the source filed them. The calls are words filed in the database; no cut-off is given here.

Experiments:
Dipeptidyl peptidase 8 = Dipeptidyl peptidase 8 (Homo sapiens, UniProt Q6V1X1); test: Inhibition of human DPP8
Rattus norvegicus [1] = species on record: Rattus norvegicus; test: animal or person; details: Sprague-Dawley, Plasma, po, 6 h, read-out: Inhibition
Rattus norvegicus [2] = test: Reduction of glucose level in Sprague-Dawley rat plasma at 1 mg/kg, po after 7 hrs by multiple glucose tolerance test; assay type: functional, organism-based; parameters: dose 1 mg/kg
Outline: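 Male SD rats (364–473 g), fasted at least 20 h, were dosed orally at −0.5 h with 1 mg/kg or with vehicle (0.5% methyl cellulose). Oral glucose, 1 g/kg, was given at 0 and 6 h. Tail vein plasma was taken at −0.08 to 8 h, stored at −80 °C, and assayed by glucose oxidase-peroxidase. Results are mean ± SEM (n = 7), compared with vehicle by Student's t test.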

Rattus norvegicus [3] = test: Ex vivo inhibition of DPP4 in Sprague-Dawley rat plasma at 0.3 mg/kg, po after 9 hrs; assay type: functional
Outline: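 Male Sprague–Dawley rats, 6–7 weeks old, fasted at least 8 h, then given a single oral dose of 0.3 mg/kg in 0.5% methyl cellulose. Jugular vein blood was drawn before dosing and at 0.25–9 h after. Plasma was mixed with Gly-Pro-AMC (added as a 60 µM solution). The initial rate over the first 15 min was read at 37 °C (ex 355/em 460 nm). Inhibition is expressed as % of basal activity.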

Dipeptidyl peptidase 8, sequence (Q6V1X1 whole entry): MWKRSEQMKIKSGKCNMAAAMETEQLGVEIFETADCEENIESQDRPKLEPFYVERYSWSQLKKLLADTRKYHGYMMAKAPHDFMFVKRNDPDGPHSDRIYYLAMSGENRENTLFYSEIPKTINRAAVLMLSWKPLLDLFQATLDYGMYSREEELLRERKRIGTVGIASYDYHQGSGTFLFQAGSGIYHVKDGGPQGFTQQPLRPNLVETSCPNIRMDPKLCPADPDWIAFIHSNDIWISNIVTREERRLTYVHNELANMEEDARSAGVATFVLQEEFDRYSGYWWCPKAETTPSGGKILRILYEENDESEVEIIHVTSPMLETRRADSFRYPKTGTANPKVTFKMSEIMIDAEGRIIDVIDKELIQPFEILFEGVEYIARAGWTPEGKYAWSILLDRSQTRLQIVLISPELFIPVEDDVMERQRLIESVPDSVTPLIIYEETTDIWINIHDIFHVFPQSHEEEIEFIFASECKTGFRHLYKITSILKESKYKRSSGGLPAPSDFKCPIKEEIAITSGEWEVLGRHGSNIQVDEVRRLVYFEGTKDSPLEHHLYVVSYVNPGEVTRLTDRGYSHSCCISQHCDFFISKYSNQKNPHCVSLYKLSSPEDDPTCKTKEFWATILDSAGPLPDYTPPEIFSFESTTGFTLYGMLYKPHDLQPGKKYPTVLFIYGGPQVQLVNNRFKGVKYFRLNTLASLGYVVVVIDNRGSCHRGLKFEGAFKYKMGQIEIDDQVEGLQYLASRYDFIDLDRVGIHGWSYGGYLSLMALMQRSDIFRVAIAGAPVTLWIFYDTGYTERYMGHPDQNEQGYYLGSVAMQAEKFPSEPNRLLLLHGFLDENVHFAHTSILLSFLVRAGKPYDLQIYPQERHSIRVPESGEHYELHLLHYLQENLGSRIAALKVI

Row | Compound | inhibition in vivo at 0.3 mg/kg (Rattus norvegicus [1]) [%] | further results
1 | C[C@@H]1N[C@H](C(=O)N(C)CC#N)C[C@@H]1C(=O)N(C)C | 55 | IC50 (Dipeptidyl peptidase 8): > 100 µM
2 | C#CCN(CC#N)C(=O)[C@@H]1C[C@H](C(=O)N(C)C)[C@H](C)N1 | 18 | –
3 | CCN(CC#N)C(=O)[C@@H]1C[C@H](C(=O)NCc2ccccc2)[C@H](C)N1 | 31 | –
4 | C[C@@H]1N[C@H](C(=O)N(CC#N)C2CC2)C[C@@H]1C(=O)N(C)C | 29 | –
5 | CCN(CC#N)C(=O)[C@@H]1C[C@H](C(=O)N(C)C)[C@H](C)N1 | 73 | Activity (Rattus norvegicus [2]): Active; IC50 (Dipeptidyl peptidase 8): > 100 µM; inhibition in vivo at 0.3 mg/kg (Rattus norvegicus [3]): 62%
6 | CCN(CC#N)C(=O)[C@@H]1C[C@H](C(=O)N2CCCC2)[C@H](C)N1 | 53 | –
7 | C=CCN(CC#N)C(=O)[C@@H]1C[C@H](C(=O)N(C)C)[C@H](C)N1 | 19 | –
8 | C[C@@H]1N[C@H](C(=O)N2CCC[C@H]2C#N)C[C@@H]1C(=O)N(C)C | 89 | inhibition in vivo at 0.3 mg/kg (Rattus norvegicus [3]): 83%
9 | CCN(CC#N)C(=O)[C@@H]1C[C@H](C(=O)N2Cc3ccccc3C2)[C@H](C)N1 | 64 | –
10 | CCN(CC#N)C(=O)[C@@H]1C[C@H](C(=O)N2CCCCC2)[C@H](C)N1 | 60 | –
11 | C[C@@H]1N[C@H](C(=O)N2CCC[C@H]2C#N)C[C@@H]1CC(=O)N(C)C | 40 | –
12 | CC[C@@H]1N[C@H](C(=O)N2CCC[C@H]2C#N)C[C@@H]1C(=O)N(C)C | 45 | –
13 | CCN(CC#N)C(=O)[C@@H]1C[C@H](C(=O)N2CCOCC2)[C@H](C)N1 | 65 | –
